Hits are enriched below; roughly 3.5% of the tested compounds scored in any of these assays.
MrgX1 agonist = agonists of human MrgX1 receptor, primary screen, HEK293 cells, Fluo-4 calcium flux; Mas-related G-protein coupled receptor member X1 (Homo sapiens), Q96LB2; Fluo-4 calcium fluorescence, agonist mode; active compounds read high; B-score at 10 µM; 0.44% of 310,000 active; AID 588627, 2011;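 active = calcium response B-score plate-corrected fluorescence ratio at least 3 library SD, with starting fluorescence B-score inside 5 SD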
Target sequence (Q96LB2 whole entry, looked up): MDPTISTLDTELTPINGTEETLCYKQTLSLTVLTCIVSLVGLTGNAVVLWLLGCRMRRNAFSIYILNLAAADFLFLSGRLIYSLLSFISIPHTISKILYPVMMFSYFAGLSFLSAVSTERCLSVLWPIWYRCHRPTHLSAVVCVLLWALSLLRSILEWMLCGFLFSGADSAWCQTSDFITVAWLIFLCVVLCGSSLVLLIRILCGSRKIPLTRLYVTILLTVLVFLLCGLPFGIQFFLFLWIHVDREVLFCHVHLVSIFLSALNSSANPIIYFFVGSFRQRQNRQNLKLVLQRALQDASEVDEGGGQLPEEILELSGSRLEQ
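Material: MrgX1-expressing HEK293 cells / Dosing: compound as first of three additions / Incubation: overnight seeding, then 1 h dark dye loading / Signal: Fluo-4 NW calcium fluorescence / Evaluation: B-scored fluorescence response ratio / Benchmarks: positive and negative control wells on each plate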
RGS4 pot = RGS4 potentiators or activators, primary screen, cell-based, HEK293 M3R inducible RGS4, calcium flux | carbachol calcium flux Fluo4; active compounds read low | B-score at 10 µM | 0.92% of 310,000 active | AID 463111, 2010;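 active = B-score of the integrated calcium signal more than 4 SD below the library mean, with starting fluorescence not abnormally high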;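 note: negative B-score means reduced calcium response which marks RGS4 activation or potentiation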
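System: HEK293 FlpIn-TREx cells, stable M3R, doxycycline-inducible RGS4. Timing: overnight RGS4 induction, 30 min dye load 37 °C, 20 min compound RT. Also added: carbachol, ECmax concentration. Measured by: Fluo4 fluorescence kinetic imaging of calcium. Evaluation: integrated calcium ratio converted to B score.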
RGS4 inh = RGS4 inhibitors, primary screen, cell-based, HEK293 M3R inducible RGS4, calcium flux; Regulator of G-protein signaling 4 (Homo sapiens), P49798; Fluo-4 calcium flux; active compounds read high; triggered by carbachol at its EC20; B-score at 10 µM; 0.45% of 310,000 active; AID 463165, 2010;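 active = B-score, a plate-corrected calcium signal, over three deviations above library mean, with baseline fluorescence within five deviations of library mean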;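 note: RGS4 expression induced by doxycycline in cells with stable M3 receptor; B-score is computed from the integrated fluorescence ratio over baseline after carbachol; higher B-score means a larger calcium signal and so more RGS4 inhibition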
Target sequence (P49798 whole entry, looked up): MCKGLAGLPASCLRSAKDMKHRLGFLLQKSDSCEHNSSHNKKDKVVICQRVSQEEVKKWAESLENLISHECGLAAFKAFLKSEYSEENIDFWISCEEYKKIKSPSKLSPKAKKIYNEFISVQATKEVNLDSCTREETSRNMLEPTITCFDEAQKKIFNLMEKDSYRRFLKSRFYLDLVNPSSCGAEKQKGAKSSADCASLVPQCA
MrgX1 PAM = positive allosteric modulators of MrgX1, primary screen, HEK293 cells, Fluo-4 calcium flux; FDSS; active compounds read high; AID 588675, 2011; B-score at 10 µM; 0.63% of 310,000 active;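 active = plate-corrected calcium response at least 3 library SD above typical, normal starting fluorescence, not activating the receptor alone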;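 note: compound read alongside a low EC10 to EC30 dose of BAM8-22 agonist; peak minus trough fluorescence over baseline measured at the second addition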
MrgX1 antag = antagonists of human MrgX1 receptor, primary screen, HEK293 cells, Fluo-4 calcium flux; Mas-related G-protein coupled receptor member X1 (Homo sapiens), Q96LB2; BAM8-22 antagonism; active compounds read low; B-score at 10 µM; 1.3% of 310,000 active; AID 588676, 2011;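 active = calcium-response B-score plate-corrected more than 3 library SD below zero, starting fluorescence within 5 deviations, no agonist response on first addition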;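 note: peak minus trough fluorescence over baseline after final BAM8-22 challenge near maximal dose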
MrgX1 PAM conf = MrgX1 positive allosteric modulators, duplicate retest, confirmation, HEK293 cells, Fluo-4 calcium flux. shares compounds with MrgX1 PAM. Fluo-4 calcium fluorescence, FDSS. activation (ratio percentage), % at 10 µM. 13% of 1,200 active. AID 602413, 2012;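 active = ratio at least 3 SD above the weak peptide control, stable starting fluorescence, no direct agonism earlier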;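 note: compound followed by low BAM8-22 agonist challenge near EC20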
HEK293 Ca flux = nonspecific calcium signal in parental HEK293, confirmation, counter-screen for MrgX1 antagonist project, parental HEK293 cells, Fluo-4 calcium flux; fluorescence ratio F(max-min)/F0 at 10 µM; AID 624111, 2012; 2% of 4,000 active; Fluo-4 calcium fluorescence, FDSS; shares compounds with MrgX1 antag;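 active = duplicate-averaged calcium fluorescence ratio at least three times the standard deviation of buffer wells, a nonspecific response in parental cells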
HEK293 Ca counter = calcium response in parental HEK293 cells, primary screen, counter-screen for MrgX1 allosteric activator project, cell-based, Fluo-4 calcium flux, duplicate. shares compounds with MrgX1 antag. Fluo-4 fluorescence ratio; active compounds read high. fluorescence ratio F(max-min)/F0 at 10 µM. 0.4% of 4,000 active;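 active = calcium fluorescence ratio, averaged over duplicates, at least 3 SD of the buffer-well ratio, meaning a nonspecific response in receptor-free cells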;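 note: untransfected parental HEK293 lacking MrgX1 used as counterscreen for MrgX1 allosteric activators; fluorescence change taken during the second addition on a kinetic imager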
HEK293 Ca cntr2 = calcium response in parental HEK293 cells, primary screen, counter-screen for MrgX1 agonist project, cell-based, Fluo-4 calcium flux, duplicate, agonist mode; fluorescence ratio F(max-min)/F0 at 10 µM; AID 624115, 2012; Fluo-4 calcium fluorescence (FDSS); active compounds read high; shares compounds with MrgX1 antag; 8.7% of 4,000 active;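 active = calcium fluorescence ratio at least three times the spread of buffer wells, meaning a non-specific response in parental cells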
An asterisk follows results filed as active; i = inactive; · = no result shown.

SMILES	MrgX1 agonist	RGS4 pot	RGS4 inh	MrgX1 PAM	MrgX1 antag	MrgX1 PAM conf	HEK293 Ca flux	HEK293 Ca counter	HEK293 Ca cntr2
Cc1cc(C)c(C(=O)O)c(CC(C)(C)C(=O)O)c1	i	i	i	i	i	·	·	·	·
CCC(C)NC(=O)C1c2ccccc2C(=O)N1Cc1ccccc1OC (stereo unspecified)	i	i	i	i	i	·	·	·	·
Cc1c(C)n(CC(O)CN2C(=O)c3ccccc3S2(=O)=O)c2ccccc12 (stereo unspecified)	i	i	i	10*	i	i	i	i	i
COc1cccc(OC)c1OCCCOc1c(OC)cccc1OC	i	i	i	i	i	·	·	·	·
Cc1ccccc1NC(=O)C12CC3CCC1(C)C3(C)CO2 (stereo unspecified)	i	i	i	6.9*	i	i	i	i	i
CCCN(c1ccc(C(=O)OC)cc1)S(=O)(=O)c1ccccc1	i	i	i	9.8*	i	i	i	i	i
CCOc1ccc2nc(SCC(=O)NCc3ccccc3OC)[nH]c2c1	i	i	i	15*	i	i	i	i	i
COc1cc(/C=N/NC(=O)c2ccc(F)cc2)ccc1OC(=O)c1ccco1	i	i	i	i	i	·	·	·	·
Cc1ccc(N(CC(=O)Nc2ccc(Br)c(C)c2)S(=O)(=O)c2c(C)[nH]c(=O)[nH]c2=O)cc1	i	i	i	8.3*	i	i	i	i	i
COc1ccc(C(=O)c2nccc3ccccc23)cc1	i	i	i	i	i	·	·	·	·
CC1Cc2ccccc2N1C(=S)NC(=O)c1cccc(Br)c1 (stereo unspecified)	i	i	i	10*	i	i	i	i	i
c1nc(N2CCC3(CC2)OCCO3)c2c3c(sc2n1)CCCC3	i	i	i	17*	i	i	i	i	i
Cc1ccc(-c2csc3ncnc(NCCC(=O)O)c23)cc1C	i	i	i	6.7*	i	i	i	i	i
Cc1cccc(NC(=O)C23CCC(C)(C2Br)C3(C)C)c1 (stereo unspecified)	i	i	i	20*	i	i	i	i	i
Cc1cc(C)n(C(=O)CNc2ccc(C)c(C)c2)n1	i	i	i	8.6*	i	i	i	i	i
CC(=O)Nc1ccc(S(=O)(=O)NCCc2cc3ccc(C)c(C)c3[nH]c2=O)cc1	i	i	i	i	i	·	·	·	·
O=C(Cn1c(NCCO)nc2ccccc21)c1ccccc1	i	i	i	7.3*	i	i	i	i	i
COc1ccc(C)cc1NC(=O)C1CCN(C(=O)Cc2ccccc2)CC1	i	i	i	11*	i	i	i	i	i
CN1CCN(C2=Nc3cc(F)ccc3Cc3ccccc32)CC1	i	i	i	i	i	·	·	·	·
Cc1cccc(NC(=O)c2ccc3c(c2)CCN3S(C)(=O)=O)c1	i	i	i	i	i	·	·	·	·
N#Cc1ccsc1NC(=O)c1cccc([N+](=O)[O-])c1	i	i	i	i	i	·	·	·	·
O=C(CCl)Nc1cccc(S(=O)(=O)NC2=NCCC2)c1	i	i	i	7.9*	i	i	i	i	i
O=C(COc1ccccc1)NC(=S)Nc1ccc2c3c(cccc13)CC2	i	i	i	i	i	·	·	·	·
Cc1c(Cl)cccc1NC(=O)CC1NCCNC1=O (stereo unspecified)	i	i	i	13*	i	i	i	i	i
CC(Cc1ccccc1)Nc1ncnc2c1ncn2C1OC(CO)C(O)C1O (stereo unspecified)	i	i	i	7.6*	i	i	i	i	i
SMILES	MrgX1 agonist	RGS4 pot	RGS4 inh	MrgX1 PAM	MrgX1 antag	MrgX1 PAM conf	HEK293 Ca flux	HEK293 Ca counter	HEK293 Ca cntr2
COC(=O)c1cc(S(=O)(=O)N2CCOCC2)c(Cl)cc1N1CCOCC1	i	i	i	i	i	·	·	·	·
CC1CC(CC(C)C(=O)Nc2nncs2)C(=O)O1 (stereo unspecified)	i	i	i	i	i	·	·	·	·
CCN1C=C(Cc2ccccc2C)C2=C(C1)C(c1ccccc1C)C(C#N)=C(N)O2 (stereo unspecified)	i	i	i	18*	i	i	i	i	i
Cc1ccc2c(c1)NC(=O)C(CC(=O)O)O2 (stereo unspecified)	i	i	i	8.1*	i	i	i	i	i
CC(C)N(C(=O)COc1ccc(Br)cc1Cl)C(C)C	i	i	i	21*	i	6.4%*	i	i	i
CC(=O)Nc1ccc(NC(=O)CSc2nnc(-c3ccco3)n2Cc2ccco2)cc1	i	i	i	7*	i	i	i	i	i
CCOC(=O)c1c(CN(CC)CC)n(C)c2cc(Br)c(O)cc12	i	i	i	6.9*	i	i	i	i	i
CCCCCC(=O)Nc1cccc(C2=NOC3(C2)C[C@@H](C(N)=O)N(C(=O)CC(c2ccccc2)c2ccccc2)C3)c1 (stereo partly specified)	i	i	i	i	i	·	·	·	·
CCCn1c(SCC(=O)Nc2ccccc2Cl)n[nH]c1=O	i	i	i	6.6*	i	i	i	i	i
O=C(CSc1nnc(-c2ccc(OC(F)F)cc2)o1)NCc1cccs1	i	i	i	7.5*	i	i	i	i	i
O=c1/c(=C/c2ccccn2)sc2nc3ccccc3n12	i	·	·	i	i	·	·	·	·
